RORa activator = RORA (human) activation; hit rate 1.5% among 65,000; activation, % at 10 µM; CHO-K1 Gal4-RORA LBD luciferase reporter, luminescence; percent increase over mock-subtracted basal signal;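 active means activation above the mean of all tested compounds plus 3 SD, cut at about 49% in these data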;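 further: 0% = DMSO-treated RORA cells and 100% = added signal equal to DMSO minus mock-transfected cells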
Target sequence (P35398 whole entry, looked up, the tested form may be a part): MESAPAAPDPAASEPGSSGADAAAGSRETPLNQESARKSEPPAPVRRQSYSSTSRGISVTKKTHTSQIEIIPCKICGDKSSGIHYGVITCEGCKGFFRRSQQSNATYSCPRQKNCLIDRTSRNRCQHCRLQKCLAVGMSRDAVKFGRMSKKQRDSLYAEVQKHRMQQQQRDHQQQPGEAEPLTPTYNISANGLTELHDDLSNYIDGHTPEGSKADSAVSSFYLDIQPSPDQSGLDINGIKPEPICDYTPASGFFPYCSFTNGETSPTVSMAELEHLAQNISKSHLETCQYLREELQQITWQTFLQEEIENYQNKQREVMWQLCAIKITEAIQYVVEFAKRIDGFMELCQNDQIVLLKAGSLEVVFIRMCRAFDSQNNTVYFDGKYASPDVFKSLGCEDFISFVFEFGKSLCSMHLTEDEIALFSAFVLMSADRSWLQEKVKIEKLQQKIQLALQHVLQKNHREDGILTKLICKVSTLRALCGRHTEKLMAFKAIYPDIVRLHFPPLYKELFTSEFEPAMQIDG
M1 ag = M1 muscarinic receptor agonism. CHO-M1 cells, Fluo-4 calcium fluorescence, agonist mode; active compounds read high. B-score at 10 µM. hit rate 3% among 64,000;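 active means fluorescence rise, raw or as B-score row- and column-corrected plate score, outside the 99.7% band of its plate's samples, either direction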
D1 mod = allosteric modulators of human D1 dopamine receptor | HEK293 D1, CRE-luciferase, dopamine EC30 potentiation; actives deviate in either direction | B-score at 10 µM | P21728 | AID 641 | hit rate 5.9% among 58,000;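 active means luminescence count or its row- and column-corrected plate score outside the 99.7% band of the plate's sample wells, on either side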
M1 antagonist = blocks the rat M1 muscarinic receptor response to acetylcholine; B-score at 10 µM; hit rate 3.4% among 64,000; CHO-M1 cells, Fluo-4 calcium, ACh EC80 antagonist mode; active compounds read low;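 active means calcium fluorescence response, raw or row-and-column corrected B-score, differing from the plate sample mean either way at a set confidence level, mostly lower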
SF-1 act = activators of human nuclear receptor SF-1 | Q13285 | activation, % at 10 µM | hit rate 1.9% among 65,000 | CHO-K1 Gal4-SF-1 LBD luciferase reporter; % increase over DMSO SF-1-specific signal;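 active means activation above the mean activation of all tested compounds plus 3 SD, cut at about 50% in these data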
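System: CHO-K1 cells with Gal4–hSF-1 LBD chimera plus Gal4-driven luciferase; quantity: 4,000 CHO-K1 cells per well; compound: one dose, 10 µM compound, 1% DMSO; times: 20 h compound treatment, 37 °C; measured by: SteadyLite luciferase luminescence; read-out: percent activation versus DMSO; benchmarks: DMSO and mock-transfected background; replicates: one test per compound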
Htt clearance = compounds clearing mutant huntingtin protein; HeLa Exon1htt(103Q)mCFP, aggregate imaging; zero = plate's median compound well; inhibition, % at 1.5 µM; hit rate 0.42% among 47,000;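 active means inhibition of aggregate fluorescence above about 70%, also judged a hit by eye on the cell image, limit read from the data, passing the limit was not always enough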;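 further: cells exposed to compound for three days before fixation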
D1 PAM confirm = confirmation of human D1 dopamine receptor allosteric modulators | luminescence at 10 µM | AID 642 | hit rate 88% among 2,200 | HEK293 D1 CRE-luciferase, dopamine EC30 potentiation; active compounds read high | shares compounds with D1 mod;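 active means luminescence in either of two replicates above the same-plate mean plus 3 SD of the low-dose dopamine control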
D1 ag no DA = activates D1 CRE-luciferase signal without dopamine present | shares compounds with D1 mod | HEK293 D1 CRE-luciferase, luminescence, no dopamine; active compounds read high | luminescence at 10 µM | hit rate 0.8% among 1,900 | AID 646; in the data active means luminescence above about 3900
Isoprot counter = counter-screen for D1 modulators: isoproterenol response in HEK293 cells. shares compounds with D1 mod. HEK293 D1 CRE-luciferase, isoproterenol EC30 counter-screen. calls only at 10 µM. hit rate 63% among 2,200. AID 647;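 active means luminescence in either replicate above plate mean of wells with a partly effective reference agonist dose plus 3 SD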;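 further: isoproterenol raises cAMP through native beta-adrenoceptor Gs so signal bypasses D1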
Active calls of the source: *; i = inactive; ? = inconclusive; . = not tested or not shown; + = active, no number. Sampled rows, rich in hits. Any-hit rate of the full collection: about 11%.

SMILES	RORa activator	M1 ag	D1 mod	M1 antagonist	SF-1 act	Htt clearance	D1 PAM confirm	D1 ag no DA	Isoprot counter
Cc1c(NC(=O)COC(=O)Cc2ccc(Cl)cc2)c(=O)n(-c2ccccc2)n1C	-4	0.82	-0.51	-0.0022	2	.	.	.	.
Cc1cc(C)nc(SCC(=O)N2CCCCC2)n1	-17	-1.4	2.9*	-0.2	-8	45	5424*	1632	i
CCCSc1nc2c(c(=O)n1CC)SC(C)C2 (configuration not stated)	1	0.77	4.7*	-0.031	-2	.	10748*	1604	+
CCOC(=O)CNC(=O)c1cn(CC(C)C)c(=O)c2cc(OC)c(OC)cc12	1	1.5	0.87	0.15	7	.	.	.	.
CCOC(=O)C1CSc2[nH]c(=O)sc2C1c1ccccc1 (configuration not stated)	-23	-1.2	8.2*	0.63	-1	.	11512*	1668	+
CCOc1cc(C(=O)NCCOC)ccc1OC	-25	0.05	4.8*	-0.15	2	12	7216*	1968	i
O=C(CN(Cc1ccccc1)C(=O)CCC(=O)Nc1nccs1)NCc1ccco1	-23	-0.39	-0.12	-0.4	17	.	.	.	.
COc1ccc(C(=O)n2nc(-c3ccccc3)nc2N)cc1OC	-14	1.1	6.1*	0.12	-19	64	15096*	1896	+
C=CCN=C(NC#N)SCC(=O)c1cccc(OC)c1	23	-0.7	12*	-0.0089	36	21	10808*	1776	+
CC(C)CC(=O)Nc1ccccc1-c1nnn(CC(=O)N2CCOCC2)n1	-2	0.41	0.052	0.4	3	.	.	.	.
CCSc1nc2ccccc2n1Cc1nc(N)nc(N(C)C)n1	-17	-0.9	5.2*	0.41	-5	.	10584*	.	+
CCOC(=O)c1cccnc1SCc1cc(=O)n2ccccc2n1	-14	-0.86	4.4*	-0.2	-9	23	10728*	1604	+
COc1ccc(-c2ccc(=O)n(Cc3cc(=O)n4ccccc4n3)n2)cc1	-9	-0.76	26*	0.13	-5	.	20696*	1572	+
COc1cccc(C2/C(=C(/O)c3cnn(-c4ccccc4)c3C)C(=O)C(=O)N2CCN(C)C)c1 (configuration not stated)	-15	-0.034	-0.095	-0.43	1	.	.	.	.
N#Cc1cccc(-c2nnc(SCc3ccccc3C#N)o2)c1	15	.	2.7*	.	39	.	5456	1604	+
Cc1cc(C)c2nc(N3CCCN(C(=O)c4cnccn4)CC3)c(C#N)cc2c1	-8	-0.32	-0.25	0.4	-3	-21	.	.	.
Cc1ccc2nc(N3CCC(C(=O)O)CC3)nc(-c3ccccc3)c2c1	-18	1.7	6.5*	-0.29	2	-13	10876*	1380	+
Cc1nc(COC(=O)c2c(C)nn(-c3ccccc3)c2C)cs1	18	0.58	6.9*	-0.11	39	29	8048*	1512	+
CC(=NCc1ccco1)c1c(O)n(C2CCCCC2)c(=O)[nH]c1=O	-16	0.16	11*	-0.054	15	17	14172*	1048	+
CCn1c2ccccc2c2nc3cc(S(=O)(=O)N4CCOCC4)ccc3nc21	-3	1.5	6.5*	-0.82	6	-42	15708*	1656	+
CCN(CC)c1ccc(NC(=O)COc2ccc(C)cc2)cc1	0	-0.13	-0.15	-0.57	-8	-3	.	.	.
COc1ccc(CCNC(=O)CSc2nnc(CNC(=O)c3ccccc3F)o2)cc1OC	-2	-0.052	0.55	0.02	5	.	.	.	.
COc1ccc(-c2nnc(SCC#CCO)o2)cc1OC	6	0.34	15*	-0.75	-1	.	16500*	1544	+
Cc1ccc(-c2csc3nnc(SCc4csc(C)n4)n23)cc1	-11	0.094	9.3*	0.15	-4	.	22688*	1908	+
O=C1c2ccccc2C(Nc2ccc3c(c2)OCO3)N1Cc1ccc2c(c1)OCO2 (configuration not stated)	-25	1.1	4.1*	-0.078	-10	23	9888*	1436	+
SMILES	RORa activator	M1 ag	D1 mod	M1 antagonist	SF-1 act	Htt clearance	D1 PAM confirm	D1 ag no DA	Isoprot counter
C#CC(CO)N(CCN(Cc1ccccc1)C(C#C)CO)Cc1ccccc1 (configuration not stated)	.	0.43	0.075	-0.058	.	-2	.	.	.
CC(C)c1ncc(C(O)c2cccc3ccccc23)n1C (configuration not stated)	-12	1.9	0.53	-0.88	0	.	.	.	.
O=S1(=O)N=C(N2CCCc3ccccc32)c2ccccc21	-11	-0.43	0.93	-0.35	19	32	.	.	.
COc1cccc(-c2nnc(SCC(=O)N3CC(C)CC(C)C3)o2)c1 (configuration not stated)	-4	-0.42	-0.38	-0.17	-23	.	.	.	.
Cc1ccc2c(c1)N(C(=O)CSc1nncn1C)C(C)(C)c1ssc(=S)c1-2	16	.	2.8*	.	1	22	6228*	.	+
O=C1NCCCC1C(=O)N1CCN(C(c2ccccc2)c2ccccc2)CC1 (configuration not stated)	-1	0.9	-1.4	-0.25	-14	.	.	.	.
Cc1ccc(S(=O)(=O)Cn2cnnn2)cc1	-16	-0.17	.	-0.067	13	.	.	.	.
CCOC(=O)c1ccc2c(c1)nc(COc1ccc(OC)cc1)n2CC	.	.	.	.	.	-4	.	.	.
C=CCOC(=O)c1[nH]c2c(c1C)C(=O)CC(c1ccco1)C2 (configuration not stated)	-32	-0.29	1.2	-2.2	-25	.	.	.	.
c1ccc2c(c1)ccc1nnc(-c3ccc4c(c3)OCO4)n12	-15	-0.89	22*	-0.41	0	.	24948*	1952	+
COc1ccc(NC(=O)COC(=O)CCCc2c[nH]c3ccccc23)cc1OC	.	.	.	.	.	32	.	.	.
Cc1nc(SCc2ccccc2)c(C(F)(F)F)c(=O)[nH]1	-10	0.34	-0.015	0.028	2	.	.	.	.
c1ccc(C2=Nn3c(nnc3-c3cccnc3)SC2)cc1	-19	-0.0024	4.9*	-0.77	3	-33	11260*	1752	i
COC(=O)C1=C(C)NC(=O)CC1c1cc(Br)ccc1F (configuration not stated)	10	0	-0.2	-0.37	14	-4	.	.	.
COc1ccc(S(=O)(=O)NCc2ccco2)cc1-c1nnc2c3ccccc3c(C)nn12	-7	-0.26	8.6*	0.4	-8	.	8232*	1520	+
CCN(CC)CCOC(=O)c1cccc(Cl)c1	-7	-0.12	-0.024	-0.98	-5	10	.	.	.
CCOc1cc(C2CC(=O)NC(SCC)=C2C#N)ccc1O (configuration not stated)	2	0.28	4.5*	0.67	-8	?	6316*	1704	i
O=C(C1CC1)N1CCN(c2nc3ccccc3s2)CC1	36	-1.2	-0.63	-0.13	25	.	.	.	.

Bioassay records as filed in PubChem.
